According to paper PMC10351452 (Autophagy, 2023):

Key:
[1] = test system: BCL2L1(BCL-XL)-BAX interaction; assay: PCA lysate mixing protocol BCL2L1-L1 + BAX-L2; type: biochemical; settings: 1 µM ABT-737 incubated with BCL2L1-L1 lysate 1 h prior to BAX-L2 lysate
[2] = test system: PANC1 cells; assay: Cell viability; type: cell-based, human; settings: CQ 10 µM, day 4; stated as similar to compound 189
[3] = test system: NCI-H460 human lung cancer cells; assay: Cell viability; type: cell-based; settings: CQ 10 µM, 4 days
[4] = test system: NCI-H1299 cells; assay: Cell viability; type: cell-based, human; settings: CQ, 4 days
Procedure, shortened: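 HEC-1A (DMEM/F12) and NCI-H1299 (RPMI) cells, media with 10% FBS, plated at 2000 cells/well and treated next day with test compound 10 µM. CQ 10 µM was used in HEC-1 cells. CellTiter-Glo luminescence read after 4 days and expressed as growth relative to DMSO. Mean ± SD; n = 11 for HEC-1A, n = 6 for NCI-H1299. One-way ANOVA with Tukey.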

[5] = test system: autophagosomes and autolysosomes in RFP-GFP-LC3B PANC1 cells; assay: Autophagy flux assay in RFP-GFP-LC3B PANC1 stable cells; type: cell-based, human; settings: RFP-GFP-LC3B PANC1, CQ 10 µM, 24 h
Procedure, shortened: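 PANC1 cells transfected with an RFP-GFP-LC3B vector and kept two weeks under puromycin to give a stable polyclonal line. Plated on coverslips at 3X105 cells/well and treated next day, with CQ 10 µM as a comparator. After 24 h: DAPI stain, 4% paraformaldehyde fixation, confocal imaging. Autophagosomes RFP+GFP+; autolysosomes counted as red minus green dots per cell. Normalised to DMSO, mean ± SD, n = 3 biological repeats, two-way ANOVA/Sidak.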

SMILES | luminescence in BCL2L1-L1/BAX-L2 PCA [1] | reduction of growth of PANC1 cells [2] [%] | effect on growth of NCI-H460 cells [3] | response of NCI-H1299 cells (viability) [4] | number of autophagosomes and autolysosomes per cell [5]
CN(C)CC[C@H](CSc1ccccc1)Nc1ccc(S(=O)(=O)NC(=O)c2ccc(N3CCN(Cc4ccccc4-c4ccc(Cl)cc4)CC3)cc2)cc1[N+](=O)[O-] [ABT-737] | significant decrease in luminescence | – | – | – | –
CCN(CC)CCCC(C)Nc1ccnc2cc(Cl)ccc12 (centres unmarked) [CQ, chloroquine] | – | > 50 | no effect | did not respond | shift toward increased number of autophagosomes at the expense of autolysosomes
